Shown is part of a subset that was picked to be rich in hits.
HCT116 PTEN-null: growth suppression of PTEN-null HCT116, primary screen, cell-based, CellTiter-Glo; HCT116 PTEN-null viability, 60 h; stronger effect = lower value; viability, % at 10 µM; 140,000 compounds, 1.2% hits; AID 827, 2007;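 active = viability at or below a set limit, 4 SD under the median of all tested compounds, cut at about 3.7% in these data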;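 also: PTEN knockout HCT116 line with beta catenin targeted HCT116 as companion control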
Lung fibro prol: antiproliferative effect on LL 47 fibroblasts – human, LL 47 cells, CellTiter-Glo luminescence, primary screen. viability, % at 10 µM. 85,000 compounds, 1.1% hits. AID 719, 2007. LL 47 human lung fibroblast viability, ATP luminescence; stronger effect = lower value;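 active = viability at or below 50% in the single dose screen; inactive = viability above 50%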;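 also: compound exposure lasted 72 h before the ATP readout; 100% = median luminescence of untreated cell-only wells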
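Test system: LL 47 human lung fibroblasts / Quantity: 1,150 cells in each well / Medium: IMEM growth medium with 15% fetal bovine serum / Incubation: 72 h compound exposure at 37 °C after overnight plating / Detection: CellTiter-Glo luminescence measuring cellular ATP / Read-out: % viability versus median cells-only luminescence / Benchmarks: cell-only wells, no compound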
HUVEC inhibit: inhibitors of HUVEC proliferation, primary screen, cell-based, 384-well | 86,000 compounds, 1.1% hits | viability, % at 10 µM (by protocol) | CellTiter-Glo luminescence, 72 h; stronger effect = lower value;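 active = viability at or below 30%; inactive = viability above 30%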;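 also: 100% = median luminescence of DMSO-only cell control wells on each plate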
bCat KO growth: primary screen for growth suppressors in beta-catenin knockout HCT116 cells (colon tumor, human); HCT116 beta-catenin knockout viability, CellTiter-Glo, 60 h; stronger effect = lower value; viability, % at 10 µM; 140,000 compounds, 1.5% hits; AID 818, 2007;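 active = viability at or under a set limit, the compound median less 4 SD, cut at about 6% in these data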;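 also: 0% = Hyamine 1622 control at 20 µM and 100% = untreated cell control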
PTK2B oligo ant: antagonists of Pyk2 self-association, primary screen, Q293 cells, FERM NanoBiT luminescence, HTS | Protein-tyrosine kinase 2-beta (Homo sapiens), Q14289 | stronger effect = lower value | z-score (the deposit names both 25 µM and 10 µM) | 99,000 compounds, 0.83% hits | AID 1347419, 2020;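 active = Z-score of -3 or lower, scaled per plate to the spread of control and sample wells; inactive = z-score above -3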;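 also: negative z-score means lost luminescence so less FERM oligomerization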
H69AR inhibit: proliferation blockers of H69AR lung cancer cells, primary screen, cell-based, human, 86K library | H69AR lung tumor viability, ATP luminescence, 72 h; stronger effect = lower value | 85,000 compounds, 6% hits | viability, % at 10 µM;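 active = viability at or below 40%; inactive = viability above 40%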;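 also: multidrug resistant small cell line overexpressing MRP-1 efflux transporter; 100% = mean luminescence of untreated control wells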
* marks the source's active call; other numbers are inactive results; . = no result shown.

SMILES | HCT116 PTEN-null | Lung fibro prol | HUVEC inhibit | bCat KO growth | PTK2B oligo ant | H69AR inhibit
O=C1CCn2nc(-c3ccc(Cl)cc3)cc2N1 | 83.7 | 104.3 | 17.1* | 84.7 | . | 95.3
O=C(Nc1ccccc1)c1ccc2c(c1)OCCO2 | 83.7 | 101.7 | 99.3 | 82.0 | 1.2 | 87.2
CC(=O)c1ccc(OCCn2cnc3ccccc32)cc1 | 90.9 | . | . | 85.0 | . | .
COCCn1c(=NC(=O)c2ccc(S(=O)(=O)N3CCc4ccccc4C3)cc2)sc2cc(S(N)(=O)=O)ccc21 | 80.4 | . | . | 68.6 | . | .
CCOc1ccc(NC(=NCc2ccc3c(c2)OCO3)SC2CC(=O)N(c3ccc(C(=O)O)cc3)C2=O)cc1 (configuration not stated) | 85.2 | . | . | 88.6 | . | .
CCc1ccc(-n2nc3ccc(NC(=O)c4ccc5c(c4)OCO5)cc3n2)cc1 | 75.0 | 90.9 | 76.4 | 77.5 | 0.17 | 20.1*
C=CCNC(=O)c1ccccc1NC(=O)c1cccc2ccccc12 | 93.4 | 117.8 | 84.1 | 93.9 | -0.3 | 45.0
CCOC(=O)c1ccc(Nc2ncnc3ccc(C)cc23)cc1 | 89.3 | 115.3 | 60.7 | 90.0 | -0.93 | 84.5
O=C(/C=C/c1ccccc1Cl)c1cccnc1 | 93.3 | 76.2 | 21.0* | 96.4 | -0.91 | 1.2*
COc1cc(C(=O)N2c3ccccc3CC2C)cc(OC)c1OC (configuration not stated) | 87.2 | 95.2 | 92.8 | 98.6 | -0.41 | 38.2*
CN(C)CC(C)(C)CNC(=O)c1cc(=O)c2ccccc2o1 | 106.7 | . | . | 109.5 | -0.01 | .
CCOc1ccccc1Nc1nnc(SC(C)C(=O)Nc2nc(-c3ccccc3)cs2)s1 (configuration not stated) | 72.5 | . | . | 78.5 | . | .
CCC(=O)Nc1nonc1-c1nc2ccccc2n1Cc1ccccc1 | 63.9 | 77.1 | 88.1 | 68.9 | -0.05 | 66.4
CCC(=O)OCCNc1cc(Sc2nccn2C)c2nonc2c1[N+](=O)[O-] | 1.7* | . | . | 1.6* | . | .
O=C(CCCCn1c(=O)c2ccccc2n(Cc2ccc(F)cc2Cl)c1=O)NCc1ccco1 | 64.7 | 88.1 | 64.0 | 61.1 | 0.18 | 24.3*
Cc1ccc(C(=O)OCC(=O)c2c[nH]c3ccccc23)cc1 | 65.0 | . | . | 86.1 | . | .
CCCCOc1ccc(Br)cc1/C(C)=N/NC1=NCCN1 | 2.9* | 22.8* | 7.1* | 2.4* | 0.55 | 82.9
O=C(Nc1ccccc1)c1ccc(-c2ccc(Br)cc2)o1 | 94.8 | 106.5 | 73.5 | 89.2 | 1.45 | 69.0
COc1cc2c(cc1OC)CN(C(C)C(=O)N1CCc3ccccc31)CC2 (configuration not stated) | 60.5 | 85.8 | 76.7 | 58.5 | 0.02 | 18.3*
COc1cccc(N2CCN(c3ncnc4c3cnn4-c3ccc(C)cc3C)CC2)c1 | 3.1* | 33.2* | 2.2* | 1.7* | . | 55.5
CCCCn1c(=N)n(CCOc2ccc(C)cc2)c2ccccc21 | 1.9* | . | . | 1.9* | . | .
CS(=O)(=O)N(Cc1ccco1)CC(O)Cn1c2ccccc2c2ccccc21 (configuration not stated) | 66.4 | . | . | 66.1 | -0.26 | .
COc1ccc(-c2cc(-c3c(O)c(OC)c4occc4c3OC)[nH]n2)cc1OC | 24.3 | 62.8 | 77.7 | 20.2 | -2.97 | 25.8*
COC(=O)CSc1nc2ccc(NC(=O)CSc3nnnn3Cc3ccccc3)cc2s1 | 94.7 | 31.4* | 55.8 | 102.3 | 1.91 | 90.4
Cc1ccc(Cl)cc1NC(=O)CC(O)(C(F)(F)F)C(F)(F)F | 15.8 | 59.1 | 47.5 | 23.4 | -0.47 | 4.5*
SMILES | HCT116 PTEN-null | Lung fibro prol | HUVEC inhibit | bCat KO growth | PTK2B oligo ant | H69AR inhibit
O=C(CCSc1nc(-c2ccco2)cc(C(F)(F)F)n1)NCCc1ccccc1 | 101.2 | 97.5 | 98.0 | 92.0 | 0.06 | 55.2
Cc1ccc(-n2nnnc2-c2cnoc2-c2cccc(F)c2)cc1 | 90.5 | 98.4 | 71.9 | 92.9 | -0.8 | 87.4
O=C(NC1CCS(=O)(=O)C1)c1c(NC(=O)C2COc3ccccc3O2)sc2c1CCCC2 (configuration not stated) | 16.1 | 102.2 | 85.1 | 12.8 | -0.26 | 22.9*
O=C(/C=C/c1ccccc1)NNC(=O)c1cccnc1 | 89.4 | . | . | 91.7 | 0.1 | .
O=C(c1ccccc1F)N1CCN(c2cccc(C(F)(F)F)c2)CC1 | 80.4 | 100.2 | 95.3 | 85.9 | 0.15 | 89.6
O=[N+]([O-])c1cccc(/C=C/c2nc(C=Nc3ccc4ccccc4c3)c(O)o2)c1 | 2.7* | . | . | 17.8 | 0.52 | .
Cc1ccc(NC(=S)NNC(=O)c2nnn(-c3ccccc3)c2C)cc1 | 95.9 | . | . | 97.8 | . | .
CC1CCCN(S(=O)(=O)c2ccccc2[N+](=O)[O-])C1 (configuration not stated) | 93.9 | . | . | 90.2 | -0.68 | .
CN1[C@@H]2CC[C@H]1CC(OC(=O)C(CO)c1ccccc1)C2 (some centres not stated) | 99.9 | . | . | 94.1 | . | .
CC(C)c1ccc2oc(=O)cc(CN3CCN(c4ccc(F)cc4)CC3)c2c1 | 65.2 | 91.5 | 69.8 | 60.4 | -0.8 | 69.1
C=CCn1c(SC(C)CC)nc(O)cc1=O (configuration not stated) | 96.3 | 95.0 | 92.1 | 92.0 | -4.5* | 98.2
CC(C)(C)NC(=O)C(=O)NCCC1=CCCCC1 | 100.3 | . | . | 101.0 | . | .
O=C(N/N=C/C=C/c1ccccc1)C1CC1c1ccccc1 (configuration not stated) | 94.2 | 74.0 | 89.6 | 89.8 | -0.11 | 26.1*
O=C(c1cccnc1)c1cccnc1 | 99.4 | . | . | 92.5 | . | .
COC(=O)c1cc(NC(=O)C2CCCN(S(=O)(=O)c3c(C)n[nH]c3C)C2)cc(C(=O)OC)c1 (configuration not stated) | . | 96.4 | 72.5 | . | . | 95.7
Clc1cccc(CSc2nnc(-c3sccc3-n3cccc3)o2)c1 | 60.3 | . | . | 56.1 | -3.18* | .
COc1ccc(Br)cc1C(=O)Nc1ccccc1-c1ccccc1 | 95.6 | . | . | 91.6 | -3.57* | .
CSCc1ccc(C(=O)NCc2ccc(F)cc2)cc1 | 103.3 | . | . | 94.9 | . | .
CCOc1cc(S(=O)(=O)NCc2ccc(OC)cc2)c(OCC)cc1-n1cnnn1 | 32.9 | 56.4 | 58.1 | 47.5 | 1.29 | 21.6*
Cc1[nH]n2c(=O)c3c(nc2c1-c1ccccc1)CCC3 | 82.8 | 96.3 | 79.9 | 97.0 | 0.9 | 24.9*
O=C(Nc1ccc(-c2nc3ccccc3o2)c(O)c1)c1cc(-n2cnnc2)ccc1Cl | 61.4 | 98.7 | 94.8 | 82.3 | -0.26 | 21.2*
CC(=O)Oc1cc2c(C(=O)NCCCN3CCOCC3)c(C)oc2c2ccccc12 | 1.4* | 4.3* | 4.5* | 0.9* | -0.43 | 45.4
